Results: PubChem BioAssay
The source made the active and inactive calls. Rule as the data show it, unless noted: active = inhibition above about 30%; inactive = the rest.

Tests used:
[1] = reducers of endogenous Her2 protein level, primary screen, SKBR3 breast tumor cells, AlphaScreen, ATP viability (AID 461;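 active = Her2 level under about 52% in both replicate screens, with viability over 70% of control, limit read from the data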;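 as to Her2 level: lower value means less Her2 protein in the cells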;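 as to viability: percent of carrier control wells set as 100% viability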); settings: 18-24 h, measured here: SKBR3 viability, ATP luminescence, at 10 µM
[2] = molecular target: Receptor tyrosine-protein kinase erbB-2 (Homo sapiens) (UniProt P04626); assay: as above; settings: 18-24 h, at 10 µM, stronger effect = lower value
[3] = SK-BR-3 cell growth inhibitors, pilot screen, 24 h, human (AID 572;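 active = viability at or below 10% of carrier control in both of two separate runs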;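 also: compound exposure lasted between 18 and 24 h rather than exactly 24 h; 100% = carrier-treated control wells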); settings: SK-BR-3 viability, CellTiter-Glo luminescence, at 10 µM, stronger effect = lower value
[4] = HUVEC growth inhibition – cell-based, human, primary screen (AID 575;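 active = viability at or below 30% in both replicate assays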;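 also: 100% = median of untreated cell wells with 0.1% DMSO on each plate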); settings: HUVEC proliferation, CellTiter-Glo luminescence, 72 h; at 10 µM; stronger effect = lower value
Method in brief: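 Assay system: Primary human umbilical vein endothelial cells | Quantity: 1250 cells per well | Medium: Supplemented EBM, 2% fetal bovine serum | Detection: CellTiter-Glo luminescence measuring cellular ATP | Read-out: % viability vs DMSO wells | Plate: Collagen-coated 384-well format | Times: 72 h exposure, 37 °C, 5% CO2, 30 min RT equilibration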

[5] = growth inhibitors of H69AR lung tumor, primary screen, human, duplicate replicates (AID 580;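 active = viability at or under a set limit in both replicates, limit being median viability minus 3 SD, cut at about 48% in these data, passing the limit was not always enough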;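 also: 100% = mean luminescence of untreated wells and 0% = no signal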); settings: H69AR lung tumor cells viability, ATP luminescence, 72 h; at 10 µM; stronger effect = lower value
[6] = reversal of MRP1-mediated doxorubicin resistance, pilot screen, H69AR cells, doxorubicin co-treatment (AID 601;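 active = viability loss from added drug above about 55%, and viability with drug at most 40%, in both replicates, limit read from the data, passing the limit was not always enough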); settings: CellTiter-Glo, 72 h, at 10 µM; for differential viability (reversal): stronger effect = higher value
[7] = 384-well plate pilot, post-Golgi transport modulator project, inhibition of yeast transport mutant growth (AID 636; in the data active = inhibition above about 31%); settings: absorbance 615 nm, about 18 h, stronger effect = higher value
[8] = growth suppression of yeast trafficking mutant, preliminary HTS, modulators of trafficking downstream of Golgi apparatus project, 1536-format plate, OD 615 nm (AID 637); settings: yeast transport mutant growth, absorbance 615 nm, 18 h; stronger effect = higher value
[9] = H69AR cells + 2 uM doxorubicin, measured here: viability with 2 uM doxorubicin, stronger effect = lower value
[10] = H69AR cells, compound alone cytotoxicity

Receptor tyrosine-protein kinase erbB-2 (Homo sapiens), sequence (P04626 whole entry, looked up): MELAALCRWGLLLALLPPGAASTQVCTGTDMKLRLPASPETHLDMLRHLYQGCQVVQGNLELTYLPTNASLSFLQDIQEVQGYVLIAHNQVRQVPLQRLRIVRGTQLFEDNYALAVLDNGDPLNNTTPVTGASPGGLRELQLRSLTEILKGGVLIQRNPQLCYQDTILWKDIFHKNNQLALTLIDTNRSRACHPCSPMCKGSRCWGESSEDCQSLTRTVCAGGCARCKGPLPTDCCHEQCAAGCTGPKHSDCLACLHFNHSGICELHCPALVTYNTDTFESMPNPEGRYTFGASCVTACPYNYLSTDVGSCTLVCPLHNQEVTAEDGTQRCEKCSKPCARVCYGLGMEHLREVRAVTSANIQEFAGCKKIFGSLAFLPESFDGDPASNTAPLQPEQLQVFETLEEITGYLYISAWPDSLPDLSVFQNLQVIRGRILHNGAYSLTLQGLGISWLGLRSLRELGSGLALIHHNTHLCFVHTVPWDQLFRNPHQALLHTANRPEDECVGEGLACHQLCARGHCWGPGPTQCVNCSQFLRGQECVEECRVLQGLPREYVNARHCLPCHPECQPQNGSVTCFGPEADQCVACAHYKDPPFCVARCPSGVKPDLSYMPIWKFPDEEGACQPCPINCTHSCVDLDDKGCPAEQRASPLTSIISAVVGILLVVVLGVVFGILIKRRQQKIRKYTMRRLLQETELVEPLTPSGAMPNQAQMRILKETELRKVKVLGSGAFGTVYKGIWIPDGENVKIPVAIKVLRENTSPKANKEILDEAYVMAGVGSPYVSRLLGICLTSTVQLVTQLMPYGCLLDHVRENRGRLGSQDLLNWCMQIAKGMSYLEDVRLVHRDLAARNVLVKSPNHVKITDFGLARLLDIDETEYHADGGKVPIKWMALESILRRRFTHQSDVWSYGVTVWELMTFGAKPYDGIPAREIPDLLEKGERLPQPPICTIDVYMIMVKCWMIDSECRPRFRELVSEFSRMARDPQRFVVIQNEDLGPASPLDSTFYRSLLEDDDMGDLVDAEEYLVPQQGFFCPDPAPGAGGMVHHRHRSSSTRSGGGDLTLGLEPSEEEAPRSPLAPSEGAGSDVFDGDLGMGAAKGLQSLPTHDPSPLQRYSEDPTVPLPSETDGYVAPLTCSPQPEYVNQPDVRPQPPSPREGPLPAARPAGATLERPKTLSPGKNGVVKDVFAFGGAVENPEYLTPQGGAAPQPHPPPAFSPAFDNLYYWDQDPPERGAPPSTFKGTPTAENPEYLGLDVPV

SMILES	viability [1] [%]	Her2 level [2]	viability [3]	viability [4]	viability [5]	differential viability (reversal) ([6]; H69AR cells + 2 uM doxorubicin)	viability [6, 9] [%]	viability [6, 10] [%]	inhibition [7]	inhibition [8]
O=S(=O)(NCc1cccnc1)c1cccc2nsnc12	98	83.5% (inactive)	98% (inactive)	89.6% (inactive)	92.3% (inactive)	6.5% (inactive)	85.8	92.3	-7.07% (inactive)	6.56% (inactive)
COc1ccc(S(=O)(=O)N(C)c2ccc(C(=O)N3CCOCC3)cc2)cc1	79.5	89.5% (inactive)	79.5% (inactive)	94.4% (inactive)	95.2% (inactive)	3.61% (inactive)	91.5	95.2	-0.92% (inactive)	1.8% (inactive)
CCc1nc(C)c(-c2ccccc2)c(=O)[nH]1	102	120% (inactive)	102% (inactive)	81.8% (inactive)	113% (inactive)	25.6% (inactive)	87.2	113	-3.2% (inactive)	-8.39% (inactive)
COC(=O)C1=C(C)OC(N)=C(C#N)C1c1ccccc1 (stereo not given)	94.5	77% (inactive)	94.5% (inactive)	102% (inactive)	94% (inactive)	12.1% (inactive)	82	94	-1.18% (inactive)	-9.82% (inactive)
CCOC(=O)Nc1ccc2c(CN3C(=O)NC4(CCCC4)C3=O)cc(=O)oc2c1	89.5	92.5% (inactive)	89.5% (inactive)	89.2% (inactive)	88.3% (inactive)	-1.09% (inactive)	89.4	88.3	-6.58% (inactive)	-0.16% (inactive)
O=C(C(c1ccccc1)c1ccccc1)N1CCN(Cc2ccccn2)CC1	81	112% (inactive)	81% (inactive)	84.7% (inactive)	93.4% (inactive)	-0.39% (inactive)	93.8	93.4	-1.03% (inactive)	-5.83% (inactive)
O=C(CNC(=O)c1ccccc1C(=O)O)c1ccccc1	128	79.5% (inactive)	128% (inactive)	100% (inactive)	90% (inactive)	7.15% (inactive)	82.8	90	2.6% (inactive)	-0.49% (inactive)
CCN(CC)c1ccc(-c2nn3c(-c4cccnc4)nnc3s2)cc1	91.5	64% (inactive)	91.5% (inactive)	37% (inactive)	10.9% (active)	-4.5% (inactive)	15.4	10.9	-5.92% (inactive)	-7.1% (inactive)
O=C(OCc1ccccc1F)c1ccc2c(c1)OCCO2	122	86% (inactive)	122% (inactive)	103% (inactive)	92% (inactive)	9.29% (inactive)	82.7	92	-5.47% (inactive)	-5.08% (inactive)
CCOC(=O)CCCn1nc(C)n2c(cc3sccc32)c1=O	87.5	94.5% (inactive)	87.5% (inactive)	91.8% (inactive)	102% (inactive)	20.7% (inactive)	81	102	-5.07% (inactive)	-3.77% (inactive)
CCOC(=O)c1cccc(NC(=O)CSc2nnc(-c3ccoc3C)n2CCOC)c1	102	92% (inactive)	102% (inactive)	91.6% (inactive)	89.7% (inactive)	-2.74% (inactive)	92.4	89.7	-1.45% (inactive)	0.81% (inactive)
COc1ccccc1OCCCCNCCO	95.5	116% (inactive)	95.5% (inactive)	92% (inactive)	101% (inactive)	12.6% (inactive)	88.7	101	-1.56% (inactive)	-7.83% (inactive)
Brc1cccc(-c2cnc3n2CCCCC3)c1	95.5	89.5% (inactive)	95.5% (inactive)	67.1% (inactive)	91.5% (inactive)	11.1% (inactive)	80.4	91.5	-6.53% (inactive)	4.26% (inactive)
C=CCn1c(-c2cccs2)nc2nc3ccccc3nc21	87	106% (inactive)	87% (inactive)	80.2% (inactive)	54.3% (inactive)	-18.6% (inactive)	72.9	54.3	-1.82% (inactive)	-8.73% (inactive)
CC1(C)CC(=O)C(C=NCCc2ccc(S(N)(=O)=O)cc2)=C(O)C1	116	95% (inactive)	116% (inactive)	98.7% (inactive)	88% (inactive)	-2.06% (inactive)	90	88	-6.13% (inactive)	-2.3% (inactive)
CCCOC(=O)C1[C@H]2C(=O)N(CCCOC)C[C@]23C=C[C@H]1O3 (stereo not given in full)	92.5	85% (inactive)	92.5% (inactive)	98.5% (inactive)	98.3% (inactive)	-1.98% (inactive)	100	98.3	-5.06% (inactive)	-3.17% (inactive)
O=C(NCC1COCCO1)C1CCN(S(=O)(=O)c2ccccc2)CC1 (stereo not given)	90	119% (inactive)	90% (inactive)	106% (inactive)	109% (inactive)	10.3% (inactive)	99.2	109	1.2% (inactive)	-7.26% (inactive)
O=C(CCCC(=O)OCC(=O)NC1CCCC1)Nc1ccccn1	95.5	88% (inactive)	95.5% (inactive)	98.1% (inactive)	96.9% (inactive)	-6.12% (inactive)	103	96.9	-6.8% (inactive)	3.28% (inactive)
CN(C)c1ccc(CNC2CC(C)(C)NC(C)(C)C2)cc1	91	112% (inactive)	91% (inactive)	94.2% (inactive)	98.9% (inactive)	7.67% (inactive)	91.3	98.9	-7.5% (inactive)	-6.07% (inactive)
O=C(CCS(=O)(=O)c1cccc2nonc12)Nc1cccc2c1CCCC2	94.5	114% (inactive)	94.5% (inactive)	103% (inactive)	95.5% (inactive)	12% (inactive)	83.5	95.5	-6.44% (inactive)	-3.65% (inactive)
COCc1cc(C)nc(SCC(=O)Nc2cccc(C)c2C)c1C#N	103	95.5% (inactive)	103% (inactive)	82.3% (inactive)	94.4% (inactive)	11.9% (inactive)	82.5	94.4	-3.16% (inactive)	-0.48% (inactive)
COc1ccc2nc(SCC(=O)NC(C)C)[nH]c2c1	104	106% (inactive)	104% (inactive)	102% (inactive)	96.4% (inactive)	4.97% (inactive)	91.4	96.4	3.25% (inactive)	-10.8% (inactive)
COc1cc(C(=O)Nc2cc(Cl)ccc2C)c(-n2cnnn2)cc1OC	102	98% (inactive)	102% (inactive)	92.6% (inactive)	94.9% (inactive)	4.13% (inactive)	90.8	94.9	-8% (inactive)	2.95% (inactive)
CC(Oc1ccc(Cl)cc1Cl)C(=O)Nc1ncccn1 (stereo not given)	93.5	108% (inactive)	93.5% (inactive)	99.6% (inactive)	97.2% (inactive)	9.42% (inactive)	87.7	97.2	-1.17% (inactive)	-11% (inactive)
N#Cc1cn(CC(=O)N2CCCC2)c2ccccc12	118	85% (inactive)	118% (inactive)	100% (inactive)	93.6% (inactive)	8.44% (inactive)	85.2	93.6	-3.29% (inactive)	1.15% (inactive)
CCCn1c(SCC(=O)N2CCCc3ccccc32)nnc1-c1ccccn1	84.5	102% (inactive)	84.5% (inactive)	103% (inactive)	95.1% (inactive)	1.95% (inactive)	93.2	95.1	-4.67% (inactive)	5.16% (inactive)
Cc1cccn2c(=O)c3cc(C#N)c(=O)n(CCCN4CCOCC4)c3nc12	88.5	85% (inactive)	88.5% (inactive)	99.8% (inactive)	102% (inactive)	20% (inactive)	82.2	102	-3.51% (inactive)	1.83% (inactive)
CC(C)(C)n1ncc2c(=O)n(CC(=O)c3ccccc3)cnc21	95	84% (inactive)	95% (inactive)	80.2% (inactive)	84.2% (inactive)	-2.76% (inactive)	86.9	84.2	-0.39% (inactive)	-3.23% (inactive)
CCCn1c(=O)c2ccccc2n2c(SCCOc3ccccc3F)nnc12	72	102% (inactive)	72% (inactive)	85.2% (inactive)	88.8% (inactive)	18.1% (inactive)	70.7	88.8	2.08% (inactive)	-6.72% (inactive)
